Screening data: PubChem, Johns Hopkins Ion Channel Center
TRPC6 act: mouse TRPC6 channel activators, primary screen, cell-based, HEK293, membrane potential dye | HEK293-TRPC6 membrane potential dye fluorescence; hits give high values | B-score at 10 µM | 310,000 compounds, 0.13% hits;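 active = B-score of the integrated fluorescence ratio above library mean plus 3 SD, and starting fluorescence ratio within library mean plus 5 SD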;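 note: higher score means more depolarization so channel activation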
TRPC6 inhibitor: mouse TRPC6 channel inhibitors, primary screen, cell-based, HEK293, membrane potential dye; Short transient receptor potential channel 6 (Mus musculus), Q61143; 310,000 compounds, 1.1% hits; ACh-evoked depolarization; hits give low values; B-score at 10 µM;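 active = B-score under library mean minus 3 SD, initial fluorescence not abnormally high, positive integrated signal ratio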;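 note: B-score derived from integrated fluorescence ratio over the kinetic read; more negative B-score means stronger inhibition of depolarization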
TRPC4 PAM: positive allosteric modulators of TRPC4, primary screen, cell-based, mouse TRPC4beta, HEK293 mu-opioid, Fluo-4 calcium; AID 2227, 2009; DAMGO EC20, Fluo-4 Ca2+ flux; hits give high values; 310,000 compounds, 0.42% hits; Short transient receptor potential channel 4 (Mus musculus), Q9QUQ5; B-score at 10 µM;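 active = B-score of calcium response area above 5 SD of library B-scores, with initial fluorescence ratio within 5 SD of library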
Target sequence (Q9QUQ5 whole entry, looked up): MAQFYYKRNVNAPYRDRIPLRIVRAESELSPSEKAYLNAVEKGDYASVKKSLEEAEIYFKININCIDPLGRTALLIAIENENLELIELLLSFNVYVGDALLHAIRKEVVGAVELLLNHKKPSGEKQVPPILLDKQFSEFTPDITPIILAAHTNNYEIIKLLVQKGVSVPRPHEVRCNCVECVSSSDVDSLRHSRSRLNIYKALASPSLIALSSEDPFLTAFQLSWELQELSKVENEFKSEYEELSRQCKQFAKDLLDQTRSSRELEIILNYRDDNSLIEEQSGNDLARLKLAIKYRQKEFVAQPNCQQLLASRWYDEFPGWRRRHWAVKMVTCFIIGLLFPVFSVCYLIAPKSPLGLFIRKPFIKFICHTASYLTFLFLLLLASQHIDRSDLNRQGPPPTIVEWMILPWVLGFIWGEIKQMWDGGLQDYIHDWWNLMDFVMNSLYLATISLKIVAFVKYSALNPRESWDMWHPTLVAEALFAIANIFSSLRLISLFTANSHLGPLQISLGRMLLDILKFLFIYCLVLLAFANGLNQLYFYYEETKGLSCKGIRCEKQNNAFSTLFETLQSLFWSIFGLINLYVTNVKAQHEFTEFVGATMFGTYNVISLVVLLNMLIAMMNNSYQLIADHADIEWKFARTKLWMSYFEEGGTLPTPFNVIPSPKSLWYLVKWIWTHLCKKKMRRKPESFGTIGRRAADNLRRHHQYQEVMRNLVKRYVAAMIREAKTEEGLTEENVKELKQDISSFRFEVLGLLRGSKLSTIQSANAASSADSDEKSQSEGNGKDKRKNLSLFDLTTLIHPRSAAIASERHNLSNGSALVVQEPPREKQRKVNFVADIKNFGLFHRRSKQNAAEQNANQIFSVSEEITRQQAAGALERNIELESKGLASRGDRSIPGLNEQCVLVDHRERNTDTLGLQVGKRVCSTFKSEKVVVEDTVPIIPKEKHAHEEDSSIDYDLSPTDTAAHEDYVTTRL
TRPC4 agonist: activators of mouse TRPC4 channel, primary screen, Fluo4 calcium, HEK293 TRPC4beta/mu-opioid cells. Short transient receptor potential channel 4 (Mus musculus), Q9QUQ5. Fluo4 calcium fluorescence; hits give high values. B-score at 10 µM. 310,000 compounds, 0.49% hits. AID 2237, 2010;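 active = B-score above 5 SD of library B-scores, and initial fluorescence ratio not above library mean plus 5 SD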;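 note: positive B-score marks a calcium rise read as TRPC4 activation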
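Assay system – TRPC4beta and mu-opioid receptor HEK293 stable cells · Measured by – Fluo4 fluorescence, kinetic · Schedule – dye loading 45 min room temperature, 110 s kinetic read · Read-out – B-scored integrated calcium fluorescence ratio · Controls – buffer and maximal DAMGO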
Kir21 block: inhibitors of mouse Kir2.1 inward-rectifier potassium channel | HEK293-Kir2.1, FluxOR thallium flux fluorescence; hits give low values | B-score at 10 µM | 310,000 compounds, 0.85% hits | AID 1672, 2009;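 active = fluorescence ratio B-score at or below minus 3 SD of library scores, with starting-brightness B-score within 2 SD, cut at about -4.2 in these data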;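 note: channel flux triggered by added potassium and thallium sulfate stimulus; B-score of peak minus minimum fluorescence over baseline after thallium stimulus; more negative B-score means stronger Kir2.1 block with less thallium influx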
TRPC4 inh: inhibitors of mouse TRPC4 channel, primary screen, Fluo4 calcium, HEK293 TRPC4beta/mu-opioid cells; Short transient receptor potential channel 4 (Mus musculus), Q9QUQ5; DAMGO-evoked Fluo4 calcium flux; hits give low values; B-score at 10 µM; 300,000 compounds, 0.39% hits; AID 2247, 2010;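 active = B-score over 3 SD under the library average, no early fluorescence shift, positive overall ratio signal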
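Test system – stable TRPC4beta/mu-opioid receptor HEK293 cells · Probe or stimulus – DAMGO, a submaximal dose followed by a maximal one · Dosing – one concentration per compound · Signal – Fluo4 calcium fluorescence by kinetic imaging, 5 s 1 Hz baseline · Evaluation – per-well B score of integrated baseline-normalized Fluo4 ratio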
HEK293 MPD ctr: parental HEK293 membrane potential modulation, confirmation, counter-screen for TRPC6 modulator project, cell-based. 2,400 compounds, 51% hits. AID 488924, 2010. membrane potential dye fluorescence. shares compounds with TRPC6 inhibitor. membrane potential signal change, % at 10 µM;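 active = membrane potential signal moves up or down beyond 5 SD from buffer-only wells, on both duplicate plates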
HEK293 MPD ctr 2: parental HEK293 nonspecific activity of TRPC6 modulators, second screen. shares compounds with TRPC6 inhibitor. membrane potential dye fluorescence; after compound, maximal acetylcholine stimulation. inhibition, % at 10 µM. 2,400 compounds, 14% hits. AID 488926;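 active = membrane potential signal drops by more than 5 SD from the mean control signal, in both duplicate plates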
TRPC4 ctr mod: TRPC4 modulation by TRPC6 hit compounds, confirmation, selectivity assay for TRPC6 modulator project, cell-based, HEK293 TRPC4/mu-opioid, membrane potential dye, mouse; shares compounds with TRPC6 inhibitor; membrane potential fluorescence; percent change from control (negative = decrease, positive = increase), % at 10 µM; 2,400 compounds, 69% hits;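 active = membrane potential signal moved up or down beyond 5 SD of buffer control wells, in both duplicate plates, actives on both sides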
TRPC4/MOR inh 2: mouse TRPC4 off-target activity of TRPC6 modulators, second screen; AID 488928; 2,400 compounds, 55% hits; HEK293 TRPC4/mu-opioid, membrane potential dye fluorescence; stimulated with maximal-effect DAMGO; inhibition, % at 10 µM; shares compounds with TRPC6 inhibitor;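 active = drop in membrane potential signal beyond 5 SD of the control wells in both duplicate plates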;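 note: TRPC4 counter screen for TRPC6 hits run under conditions tuned for TRPC6 not TRPC4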
TRPC6 block conf: mouse TRPC6 channel inhibitors, confirmation, HEK293 cells, membrane potential dye, duplicate; shares compounds with TRPC6 inhibitor; ACh-evoked depolarization; inhibition, % at 10 µM; 3,300 compounds, 43% hits; AID 488960, 2010;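 active = fluorescence ratio falls more than 5 SD below the full-stimulation control mean, in both duplicate runs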;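 note: integrated fluorescence ratio of peak minus minimum over baseline after agonist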
TRPC6 act conf: mouse TRPC6 channel activators, confirmation, HEK293 cells, membrane potential dye, duplicate; shares compounds with TRPC6 inhibitor; HEK293-TRPC6 membrane potential dye fluorescence, FDSS; activation, % at 10 µM; 2,800 compounds, 11% hits; AID 488961, 2010;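 active = ratio signal rise beyond 5 SD above unstimulated control wells' mean, seen in both duplicate runs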
Hits are given with their value; 0 = inactive; - = not tested or not shown; + = active, no number. Only some compounds are listed: those with a hit (about 3% of all), similar ones and a draw of the others.

SMILES	TRPC6 act	TRPC6 inhibitor	TRPC4 PAM	TRPC4 agonist	Kir21 block	TRPC4 inh	HEK293 MPD ctr	HEK293 MPD ctr 2	TRPC4 ctr mod	TRPC4/MOR inh 2	TRPC6 block conf	TRPC6 act conf
Cc1cc(-c2ccc(C)c(S(=O)(=O)NCC3CCN(Cc4ccccc4F)CC3)c2)on1	0	-5	0	0	0	0	0	0	0	76%	36%	0
COc1ccc(Cl)cc1S(=O)(=O)N(C)CC(=O)NCc1ccccn1	0	0	0	0	0	0	-	-	-	-	-	-
c1ccc2c(N3CCOCC3)c3c(nc2c1)CCC3	0	-5.3	0	0	0	0	-283%	0	-40%	48%	0	0
CCOC(=O)NC(=O)/C(C#N)=C(/C)N(C)C	0	0	0	0	0	0	-	-	-	-	-	-
COc1ccccc1CNC(=O)C(C)c1ccc([N+](=O)[O-])cc1 (stereo not drawn)	0	0	0	0	0	0	-	-	-	-	-	-
CN1CCN(c2nc(-c3ccccn3)nc3ccccc23)CC1	0	-16	0	0	0	0	-428%	82%	-70%	72%	74%	0
CC(=O)C1C(=O)c2c(cccc2[N+](=O)[O-])C1=Nc1ccc(S(N)(=O)=O)cc1 (stereo not drawn)	0	-9.7	0	0	0	0	-250%	0	-51%	52%	0	0
Cc1cccc(-c2cc3nc(C)cc(NCCCN(C)C)n3n2)c1	0	-7.2	13	0	0	0	-194%	74%	-40%	60%	56%	0
O=C1CSC(c2cccnc2)N1Cc1ccc(Cl)cc1 (stereo not drawn)	0	0	0	0	0	0	-	-	-	-	-	-
COc1ccc(OC)c2c(C)cc(NCCN3CCOCC3)nc12	0	-8.9	0	0	0	0	-276%	70%	-36%	68%	72%	0
O=c1c2ccccc2n(CC(O)CN2CCCCC2)c2ccccc12 (stereo not drawn)	0	-5.2	0	0	0	0	-104%	0	-16%	49%	0	0
Cc1cc(N2CCCC2)nc2ccc(NC(=S)NCCCOC(C)C)cc12	0	-7.1	0	0	0	0	-126%	0	-22%	46%	42%	0
COc1ccc2cc3[n+](cc2c1OC)CCc1cc2c(cc1-3)OCO2	0	-5.2	0	0	0	0	0	110%	0	0	0	0
COc1cc(/C=N/NC(=O)CNC(=O)c2ccccc2)ccc1OC(=O)c1cccs1	13	-7.6	0	0	0	0	0	0	0	0	0	82%
